Sampled rows, rich in hits. Any-hit rate of the full collection: about 3.5%.
PGC1a acetyl inh: inhibitors of PGC1a acetylation signal, primary screen, cell-based, U2OS, AlphaScreen, inhibitor mode; AlphaScreen anti-acetyl-lysine; with virally co-expressed GCN5 acetyltransferase; inhibition, % at 15.6 µM; 0.17% of 350,000 active;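 active = every replicate shows inhibition of at least 40%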
rRNA inh HTS: reduced GFP signal of wild-type E. coli, primary screen, bacterial rRNA inhibitor project, GFP/RFP fluorescence, OD600, single point. E. coli WT GFP vs humanized-ribosome RFP mutants, 24 h; stronger effect = lower value; DMSO median 0, no signal -100. GFP signal change (wild-type ribosome), % (no concentration beside the values). 1.6% of 350,000 active. AID 720706, 2013;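 active = significant combined selectivity score with lowered wild-type GFP, culture density cut under 30%, mutant RFP and density less affected; inactive = any of these conditions unmet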
FGF22 binding-1: binders of human FGF22 protein, primary screen, FGF22 synaptogenesis inhibitor project, biophysical, thermal shift, single point. Fibroblast growth factor 22 (Homo sapiens), Q9HCT0. recombinant FGF22 thermal shift, SYPRO orange fluorescence; percent of sucrose octasulfate shift, DMSO zero. activity (Tm shift, normalised), % at 9.99 µM. 1.5% of 340,000 active;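 active = mean Tm shift, scaled 0 neutral to 100 positive control, at about 1.3% or above, every replicate too, limit read from the data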
Cneo AK release: Cryptococcus neoformans cell lysis inducers, primary screen, AK release luminescence, single concentration | C. neoformans lysis, adenylate kinase release luminescence, 4 h; normalised: neutral wells 0, clomiphene wells 100 | lysis activity, % at 15 µM | 0.2% of 360,000 active;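 active = mean lysis activity across replicates of at least 80%, whatever share of replicates individually reach that level; inactive = mean lysis activity below 80%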
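Test system: log-phase Cryptococcus neoformans yeast cells. Input: 5 × 10^6 yeast cells/mL. Medium: fresh YPD growth medium. Doses: single dose. Incubation: static 4 h at 37 °C with compound, 1 h detection. Measured by: luminescent adenylate kinase detection reagent. Read-out: signal increase indicating cell lysis. Benchmarks: Clomiphene.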
ERAP1 inh: human ERAP1 aminopeptidase inhibitors, primary screen, biochemical, single point, plate reader; Endoplasmic reticulum aminopeptidase 1 (Homo sapiens), Q9NZ08; recombinant ERAP1, Leu-AMC fluorescence, 60 min; inhibition, % at 10.7 µM; 0.15% of 340,000 active;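 active = mean replicate inhibition of at least 30%, or all replicates individually reaching that 30% level; inactive = mean below 30% and not every replicate reaching it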
Target sequence (Q9NZ08 whole entry, looked up): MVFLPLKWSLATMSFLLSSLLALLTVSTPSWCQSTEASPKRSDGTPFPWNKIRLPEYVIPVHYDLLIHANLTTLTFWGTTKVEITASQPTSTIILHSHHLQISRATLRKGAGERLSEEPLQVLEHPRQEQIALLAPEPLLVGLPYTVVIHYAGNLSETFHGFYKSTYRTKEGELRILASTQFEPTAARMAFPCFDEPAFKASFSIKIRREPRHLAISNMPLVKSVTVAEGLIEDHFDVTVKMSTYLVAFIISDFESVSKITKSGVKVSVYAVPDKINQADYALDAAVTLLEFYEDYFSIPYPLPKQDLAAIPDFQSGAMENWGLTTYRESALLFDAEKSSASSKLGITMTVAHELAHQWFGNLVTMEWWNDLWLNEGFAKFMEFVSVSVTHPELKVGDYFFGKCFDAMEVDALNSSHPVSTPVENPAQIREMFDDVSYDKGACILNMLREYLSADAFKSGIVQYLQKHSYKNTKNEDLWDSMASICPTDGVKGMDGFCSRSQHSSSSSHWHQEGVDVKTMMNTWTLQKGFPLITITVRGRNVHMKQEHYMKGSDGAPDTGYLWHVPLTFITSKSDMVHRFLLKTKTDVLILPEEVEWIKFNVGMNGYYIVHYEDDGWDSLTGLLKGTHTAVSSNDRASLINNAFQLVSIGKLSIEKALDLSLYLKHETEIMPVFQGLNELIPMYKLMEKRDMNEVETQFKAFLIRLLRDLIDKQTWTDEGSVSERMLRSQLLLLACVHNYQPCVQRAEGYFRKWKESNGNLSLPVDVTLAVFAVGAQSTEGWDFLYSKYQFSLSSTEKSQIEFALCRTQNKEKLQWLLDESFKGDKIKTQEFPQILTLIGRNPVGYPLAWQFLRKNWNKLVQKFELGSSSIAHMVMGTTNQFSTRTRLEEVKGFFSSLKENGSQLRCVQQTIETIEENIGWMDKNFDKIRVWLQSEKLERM
Env fusion inh: inhibitors of HIV-1 Env-driven cell-cell fusion, primary screen, HeLa-JRFL effector, CEM21 target cells, luciferase; AID 651610, 2012; 1.1% of 360,000 active; inhibition, % at 12.3 µM;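 active = mean replicate inhibition score of at least 50 and every replicate individually at or above 50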
FGF22 binding-2: binders of human FGF22 protein, dose response, FGF22 synaptogenesis inhibitor project, biophysical, thermal shift, cherry-pick retest; 2% of 1,000 active; recombinant FGF22 thermal shift, SYPRO orange fluorescence; shares compounds with FGF22 binding-1; thermal shift activity, °C (ΔTm) at 38 µM; AID 720646, 2013;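 active = fitted rise in melting shift crosses a set limit at or below the top valid dose tested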
TSA no protein: compound-only thermal shift signal without protein, dose response, artefact control for FGF22 binder project, biochemical, cherry-picked samples, RT-PCR instrument | shares compounds with FGF22 binding-1 | compound-only SYPRO orange thermal shift counter-screen, no protein | AC50, µM (titrated, usually from 38 µM) | 2% of 1,000 active;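 active = rising signal whose fitted curve reaches the 0.54 level within the top valid dose, showing a melting point, actives reach about 13 µM in these data; inactive = the rest, including activity in the opposite direction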; note: value is where the raw curve crosses a fixed level and not half-maximal
Hits are given with their value; 0 = inactive; - = no result given.

SMILES	PGC1a acetyl inh	rRNA inh HTS	FGF22 binding-1	Cneo AK release	ERAP1 inh	Env fusion inh	FGF22 binding-2	TSA no protein
O=C(N/N=C/c1ccc(O)cc1)c1cccc(N/N=C/c2ccc(O)cc2)c1	0	0	1.7	0	-	0	0	0
O=C(C[C@H]1C[C@@H]2c3cc(NC(=O)NC4CCCC4)ccc3O[C@@H]2[C@H](CO)O1)NCc1ccc2c(c1)OCO2	0	0	1.9	0	0	0	0	0
CC(=O)N1[C@@H](CO)[C@@H](c2ccccc2)C12CN(C(=O)c1ccccn1)C2	0	0	1.4	-	0	-	0	0
CO[C@H](CN(C)S(=O)(=O)c1cccc(Cl)c1)[C@H](C)CN([C@@H](C)CO)S(=O)(=O)c1cccc(Cl)c1	0	0	1.8	0	0	-	0	0
CNC(=O)Cc1csc2ccc(C)cc12	0	0	0	0	0	0	-	-
Cc1cc(CN(C)C(=O)CC2C(=O)NCCN2CC(c2ccccc2)c2ccccc2)on1 (stereo unspecified)	0	0	0	-	0	0	-	-
NC(=O)C1CCN(c2cc(N3CCOCC3)ccc2[N+](=O)[O-])CC1	-	0	0	0	0	0	-	-
C[C@H](CO)N1C[C@H](C)[C@@H](CN(C)S(=O)(=O)c2ccccc2)Oc2c(NC(=O)C3CC3)cccc2C1=O	-	0	2.6	0	0	0	0	0
CCCCOc1ccc(C(=O)NCC(=O)N2CC(C)CC(C)C2)cc1 (stereo unspecified)	0	0	0	0	0	0	-	-
COc1cc2oc(-c3ccc(O)cc3)cc(=O)c2c(O)c1OC	0	-	10	0	0	-	0	0
Cc1nc2c(C)cccc2cc1C(=O)N/N=C/c1ccc(O)cc1	-	0	2.2	-	0	0	0	0
COc1ccc(CC(N)c2csc(Nc3cnccn3)n2)cc1 (stereo unspecified)	0	-	0	0	0	0	-	-
S=C(NCCN1CCOCC1)Nc1ccc(-c2nc3ccccc3[nH]2)cc1	0	-24	2.2	-	0	0	0	0
Cc1cccc(S(=O)(=O)N2C[C@H](O)COC[C@H]3O[C@H](CC(=O)Nc4ccccc4)CC[C@@H]32)c1	0	0	1.8	0	0	-	0	0
CC(C)C[C@@H](CN(C)N=O)N(C[C@H](Cc1ccccc1)N(CCc1ccccc1)N=O)N=O	0	0	1.6	0	0	94	0	0
COc1ccc(N(CC(=O)N/N=C/c2ccc(OC)c(OC)c2)S(=O)(=O)c2ccccc2)cc1	0	0	1.5	0	0	0	0	0
COc1ccc(CCC(C)NC(=O)Cc2ccc(OC)c(OC)c2)c(OC)c1 (stereo unspecified)	0	0	29	0	0	0	0	0
Cc1cccn2c(=O)c3cc(C(=O)NCCc4ccccc4)c(=N)n(CC4CCCO4)c3nc12 (stereo unspecified)	0	0	0	0	0	0	-	-
C[C@@H]1CCCCO[C@@H](CN(C)Cc2ccc(C(F)(F)F)cc2)[C@@H](C)CN([C@@H](C)CO)C(=O)c2cc(NC(=O)Nc3ccc4c(c3)OCO4)ccc2O1	0	0	0	0	0	0	-	-
O=C(CC1CC1)N1CC2(C1)[C@H](c1ccccc1)[C@H](CO)N2C(=O)c1cnccn1	0	0	1.4	-	0	-	0	0
O=S(=O)(Nc1ccccc1N1CCOCC1)c1cccs1	0	0	0	0	0	0	-	-
O=C(CSc1nnc(SCC(=O)c2ccco2)s1)c1ccco1	0	-	-	0	-	-	-	-
CC(C)c1c(C(=O)N/N=C/c2cccs2)nnn1-c1nonc1N	-	0	0	0	0	0	-	-
Cn1c(=O)c2c(-c3ccccc3)n(-c3cc([N+](=O)[O-])ccc3O)cc2n(C)c1=O	0	0	1.4	-	0	-	0	0
O=C(O)c1cc(/C=C/c2ccc(N3CCOCC3)c([N+](=O)[O-])c2)nc2ccccc12	0	0	0	0	0	0	-	-
SMILES	PGC1a acetyl inh	rRNA inh HTS	FGF22 binding-1	Cneo AK release	ERAP1 inh	Env fusion inh	FGF22 binding-2	TSA no protein
c1ccc2c(c1)CCCC2C1=NCCN1 (stereo unspecified)	0	-	0	0	0	0	-	-
COc1cc(NS(=O)(=O)c2ccc(NS(=O)(=O)c3ccc(C)cc3)cc2)nc(OC)n1	-	0	3.1	0	0	0	0	0
Cc1cc2cc(CNC(=O)CCC(=O)O)ccc2[nH]1	0	-	-	0	-	0	-	-
C[C@@H]1CN([C@@H](C)CO)C(=O)c2cccc(N(C)C)c2O[C@H]1CN(C)Cc1ccc(C(=O)O)cc1	0	0	2.7	0	0	0	0	0
C[C@@H]1CN([C@@H](C)CO)C(=O)c2cccc(NC(=O)c3ccc(-c4nccs4)cc3)c2O[C@@H]1CN(C)C	0	0	5.0	0	0	-	0	0
O=[N+]([O-])c1ccc(Nc2cccc(F)c2)nc1	0	0	3.5	0	0	0	0	0
C[C@@H]1CN([C@@H](C)CO)C(=O)c2cccc(NS(=O)(=O)c3cn(C)cn3)c2O[C@@H]1CN(C)S(=O)(=O)c1ccc(Cl)cc1	0	0	1.5	0	0	0	0	0
Cc1ccccc1Nc1c([N+](=O)[O-])cncc1[N+](=O)[O-]	0	0	0	0	0	0	-	-
CO[C@H](CN(C)S(=O)(=O)c1cccc(Cl)c1)[C@H](C)CN([C@H](C)CO)S(=O)(=O)c1cccc(Cl)c1	0	0	2.0	0	0	-	0	0
Cc1nc2ccc(Br)cc2c(-c2ccccc2)c1C(=O)O	-	0	29	-	0	0	0	0
COC(=O)c1ccc2c(=O)[nH]c(CSc3nc(-c4ccc(F)cc4)cs3)nc2c1	-	-	-	-	-	0	-	-
C[C@H]1CN([C@@H](C)CO)C(=O)CCCn2cc(nn2)CO[C@@H]1CN(C)Cc1cccc(C(=O)O)c1	0	0	1.3	0	0	-	0	0
Cc1ccccc1/C=C1\CCCc2ccccc2C1=O	0	-	-	0	-	0	-	-
COc1cc2ccccc2cc1C(=O)OCC(=O)c1c(N)n(C)c(=O)n(C)c1=O	0	0	17	0	0	0	0	0

Compound activity deposited in PubChem BioAssay by Broad Institute.
